Usually MIC stands for the lowest concentration that inhibits growth of the organism. Read a low MIC as a more susceptible organism.

Assay [1] deals with Staphylococcus aureus. In words: Antibacterial activity against 5 x 10^5 CFU/ml epidemic methicillin-resistant Staphylococcus aureus EMRSA-15 after 18 hrs by MTT assay. The note with it: EMRSA-15, 18 h. The format is functional. An outline of the steps: (§1)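 Strains grown on nutrient agar 24 h at 37 °C; inoculum adjusted to 0.5 McFarland in normal saline. Compounds dissolved in DMSO, diluted in Mueller-Hinton broth to a 512 μg/mL starting concentration, then two-fold serially diluted in MHB supplemented with Mg2+ (10 mg/L) and Ca2+ (20 mg/L). Incubated 18 h at 37 °C; MIC read as lowest concentration with no visible growth, confirmed by MTT (20 min, 37 °C). Triplicates.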
Background: Formazan colour is commonly taken as a measure of viable cells.

Assay [2] relates to Staphylococcus aureus. In words: Antibacterial activity against 5 x 10^5 CFU/ml epidemic methicillin-resistant Staphylococcus aureus EMRSA-16 after 18 hrs by MTT assay. The format is functional. Conditions: EMRSA-16, 18 h. An outline of the steps:
as §1

For assay [3], the system named is Staphylococcus aureus. In words: Antibacterial activity against 5 x 10^5 CFU/ml macrolide-resistant Staphylococcus aureus RN4220 expressing MsrA macrolide efflux protein after 18 hrs by MTT assay. The format is functional. The note with it: RN4220, 18 h. An outline of the steps: as §1
Assay [4] has as its system Staphylococcus aureus. In words: Antibacterial activity against 5 x 10^5 CFU/ml multi-drug-resistant Staphylococcus aureus SA1199B expressing NorA quinolone efflux protein after 18 hrs by MTT assay. It is filed as functional. An outline of the steps:
as §1

Assay [5] has as its system Staphylococcus aureus. In words: Antibacterial activity against 5 x 10^5 CFU/ml multi-drug-resistant Staphylococcus aureus XU212 expressing TetK tetracycline efflux protein after 18 hrs by MTT assay. The format is functional. The note with it: XU212, 18 h. An outline of the steps:
as §1

Assay [6] has as its system Staphylococcus aureus. In words: Antibacterial activity against 5 x 10^5 CFU/ml Staphylococcus aureus ATCC 25923 after 18 hrs by MTT assay. Conditions: ATCC 25923, 18 h.

≈ marks a conversion by molar mass, not a printed value. Bounds are passed on as bounds.

`C=C(C)[C@H]1C[C@@H](O)[C@]2(C)C/C=C(\C)CC/C=C(\C)CC[C@@H]12`: the MIC came out at 2 µg/mL (≈ 6.93 µM) with Staphylococcus aureus [1]; 2 µg/mL (≈ 6.93 µM) in the assay with Staphylococcus aureus [2]; 4 µg/mL (≈ 13.9 µM) in the assay on Staphylococcus aureus [3]; 2 µg/mL (≈ 6.93 µM) in the assay on Staphylococcus aureus [4]; 4 µg/mL (≈ 13.9 µM) in the assay with Staphylococcus aureus [5]; 4 µg/mL (≈ 13.9 µM) against Staphylococcus aureus [6].
Consider `C=C(C)[C@H]1CC[C@]2(C)C[C@@H]3O[C@@]3(C)CC/C=C(\C)CC[C@@H]12`, for which the MIC against Staphylococcus aureus [1] was greater than 128 µg/mL; against Staphylococcus aureus [2], 32 µg/mL (≈ 111 µM); with Staphylococcus aureus [3], greater than 128 µg/mL; in the assay with Staphylococcus aureus [4] it was greater than 128 µg/mL; in the assay on Staphylococcus aureus [5], greater than 128 µg/mL; in the assay with Staphylococcus aureus [6] it was greater than 128 µg/mL.
Consider `CC(=O)O[C@H]1C/C(C)=C/CC[C@@H](C)/C=C/[C@@]2(C)CC[C@@H](C(C)(C)O)[C@H]12`, for which the MIC with Staphylococcus aureus [1] was greater than 128 µg/mL; in the assay with Staphylococcus aureus [2] it was 64 µg/mL (≈ 184 µM); with Staphylococcus aureus [3], greater than 128 µg/mL; in the assay with Staphylococcus aureus [4], greater than 128 µg/mL; against Staphylococcus aureus [5] it was greater than 128 µg/mL; in the assay on Staphylococcus aureus [6] it was greater than 128 µg/mL.
`C=C(C)[C@H]1CC(=O)[C@]2(C)C/C=C(\C)CC[C@@H]3O[C@@]3(C)CC[C@@H]12`: the MIC in the assay on Staphylococcus aureus [1], in the assay on Staphylococcus aureus [2], against Staphylococcus aureus [3], in the assay with Staphylococcus aureus [4], with Staphylococcus aureus [5] and against Staphylococcus aureus [6] was greater than 128 µg/mL throughout.
On to `C=C(C)[C@@H]1CC[C@]2(C)/C=C/[C@H](C)CC/C=C(\C)CC[C@@H]12`, for which the MIC in the assay on Staphylococcus aureus [1], in the assay with Staphylococcus aureus [2], with Staphylococcus aureus [3], with Staphylococcus aureus [4], against Staphylococcus aureus [5] and against Staphylococcus aureus [6] was greater than 128 µg/mL in each case.
On to `C/C1=C\CC[C@@H](C)/C=C/[C@@]2(C)CC[C@@H](C(C)(C)O)[C@@H]2CC1`, for which the MIC came to 64 µg/mL (≈ 220 µM) against Staphylococcus aureus [1]; 16 µg/mL (≈ 55.1 µM) against Staphylococcus aureus [2]; 64 µg/mL (≈ 220 µM) in the assay with Staphylococcus aureus [3]; 64 µg/mL (≈ 220 µM) against Staphylococcus aureus [4]; 64 µg/mL (≈ 220 µM) against Staphylococcus aureus [5]; 64 µg/mL (≈ 220 µM) with Staphylococcus aureus [6].
For the compound `C=C(C)[C@H]1CC(=O)[C@]2(C)C/C=C(\C)CC/C=C(\C)CC[C@@H]12`, the MIC was greater than 128 µg/mL in the assay on Staphylococcus aureus [1]; 16 µg/mL (≈ 55.9 µM) against Staphylococcus aureus [2]; greater than 128 µg/mL with Staphylococcus aureus [3]; 128 µg/mL (≈ 447 µM) against Staphylococcus aureus [4]; greater than 128 µg/mL with Staphylococcus aureus [5]; greater than 128 µg/mL with Staphylococcus aureus [6].
For the compound `C=C(C)[C@H]1C[C@H](O)[C@]2(C)C/C=C(\C)CC/C=C(\C)CC[C@@H]12`, the minimal inhibitory concentration (MIC) was 64 µg/mL (≈ 222 µM) against Staphylococcus aureus [1]; 8 µg/mL (≈ 27.7 µM) against Staphylococcus aureus [2]; 64 µg/mL (≈ 222 µM) against Staphylococcus aureus [3]; 32 µg/mL (≈ 111 µM) in the assay on Staphylococcus aureus [4]; 64 µg/mL (≈ 222 µM) against Staphylococcus aureus [5]; 128 µg/mL (≈ 444 µM) with Staphylococcus aureus [6].
Consider `CCn1cc(C(=O)O)c(=O)c2cc(F)c(N3CCNCC3)cc21` [NORFLOXACIN], for which the MIC against Staphylococcus aureus [1] worked out at 0.5 µg/mL (≈ 1.57 µM); in the assay with Staphylococcus aureus [2] it was 128 µg/mL (≈ 401 µM); with Staphylococcus aureus [3], 0.5 µg/mL (≈ 1.57 µM); against Staphylococcus aureus [4] it was 32 µg/mL (≈ 100 µM); with Staphylococcus aureus [5], 8 µg/mL (≈ 25.1 µM); against Staphylococcus aureus [6], 0.5 µg/mL (≈ 1.57 µM).
In the case of `C=C(C)[C@H]1C[C@H](OC(C)=O)[C@]2(C)C[C@@H]3O[C@@]3(C)CC/C=C(\C)CC[C@@H]12`, the MIC against Staphylococcus aureus [1] worked out at 128 µg/mL (≈ 369 µM); against Staphylococcus aureus [2] it was 32 µg/mL (≈ 92.3 µM); in the assay with Staphylococcus aureus [3], 64 µg/mL (≈ 185 µM); in the assay with Staphylococcus aureus [4], 64 µg/mL (≈ 185 µM); in the assay on Staphylococcus aureus [5] it was 128 µg/mL (≈ 369 µM); against Staphylococcus aureus [6], 32 µg/mL (≈ 92.3 µM).
In the case of `C=C(C)[C@@H]1CC(=O)[C@]2(C)C/C=C(\C)CC/C=C(\C)CC[C@@H]12`, the MIC against Staphylococcus aureus [1], in the assay on Staphylococcus aureus [2], against Staphylococcus aureus [3], in the assay with Staphylococcus aureus [4], with Staphylococcus aureus [5] and against Staphylococcus aureus [6] was greater than 128 µg/mL in each case.
For `C=C(C)[C@H]1CC(=O)[C@]2(C)C[C@@H]3O[C@@]3(C)CC/C=C(\C)CC[C@@H]12`, the MIC is greater than 128 µg/mL against Staphylococcus aureus [1]; greater than 128 µg/mL against Staphylococcus aureus [2]; 128 µg/mL (≈ 423 µM) with Staphylococcus aureus [3]; greater than 128 µg/mL against Staphylococcus aureus [4]; greater than 128 µg/mL against Staphylococcus aureus [5]; greater than 128 µg/mL in the assay on Staphylococcus aureus [6].
Turning to `C=C(C)[C@H]1CC(=O)[C@]2(C)C/C=C(/C)CC[C@@H]3O[C@@]3(C)CC[C@@H]12`, the minimal inhibitory concentration (MIC) in the assay with Staphylococcus aureus [1], against Staphylococcus aureus [2], in the assay with Staphylococcus aureus [3], in the assay with Staphylococcus aureus [4], with Staphylococcus aureus [5] and with Staphylococcus aureus [6] was greater than 128 µg/mL each time.
As for `C/C1=C\C[C@@]2(C)CC[C@@](O)(C(C)C)[C@@H]2CC/C(C)=C/CC1`, the MIC was determined as 8 µg/mL (≈ 27.5 µM) with Staphylococcus aureus [1]; 8 µg/mL (≈ 27.5 µM) in the assay with Staphylococcus aureus [2]; 8 µg/mL (≈ 27.5 µM) in the assay on Staphylococcus aureus [3]; 16 µg/mL (≈ 55.1 µM) in the assay on Staphylococcus aureus [4]; 16 µg/mL (≈ 55.1 µM) against Staphylococcus aureus [5]; 8 µg/mL (≈ 27.5 µM) against Staphylococcus aureus [6].
As for `C=C(C)[C@H]1CC[C@]2(C)C/C=C(\C)CC/C=C(\C)CC[C@@H]12`, the MIC against Staphylococcus aureus [1] is 128 µg/mL (≈ 470 µM); with Staphylococcus aureus [2], 16 µg/mL (≈ 58.7 µM); in the assay on Staphylococcus aureus [3], 128 µg/mL (≈ 470 µM); against Staphylococcus aureus [4], 128 µg/mL (≈ 470 µM); in the assay with Staphylococcus aureus [5], 128 µg/mL (≈ 470 µM); against Staphylococcus aureus [6], 64 µg/mL (≈ 235 µM).
With `C=C(C)[C@H]1CC(=O)[C@]2(C)C/C=C(/C)CC/C=C(\C)CC[C@@H]12`, the MIC against Staphylococcus aureus [1], in the assay on Staphylococcus aureus [2], in the assay with Staphylococcus aureus [3], in the assay on Staphylococcus aureus [4], against Staphylococcus aureus [5] and in the assay on Staphylococcus aureus [6] was greater than 128 µg/mL throughout.
For `C=C(C)[C@H]1CC[C@]2(C)C/C=C(\C)CC[C@@H]3O[C@@]3(C)CC[C@@H]12`, the minimal inhibitory concentration (MIC) in the assay on Staphylococcus aureus [1] is 128 µg/mL (≈ 444 µM); in the assay on Staphylococcus aureus [2] it was 4 µg/mL (≈ 13.9 µM); against Staphylococcus aureus [3], greater than 128 µg/mL; with Staphylococcus aureus [4], greater than 128 µg/mL; against Staphylococcus aureus [5] it was greater than 128 µg/mL; in the assay on Staphylococcus aureus [6], greater than 128 µg/mL.
For `C=C(C)[C@H]1C[C@H](OC(C)=O)[C@]2(C)C/C=C(\C)CC/C=C(\C)CC[C@@H]12`, the MIC in the assay on Staphylococcus aureus [1], with Staphylococcus aureus [2], in the assay on Staphylococcus aureus [3], in the assay on Staphylococcus aureus [4], with Staphylococcus aureus [5] and in the assay on Staphylococcus aureus [6] was greater than 128 µg/mL throughout.
As for `C/C1=C\C[C@@]2(C)CC[C@H](C(C)(C)O)[C@@H]2CC/C(C)=C/CC1`, the MIC is 32 µg/mL (≈ 110 µM) against Staphylococcus aureus [1]; 8 µg/mL (≈ 27.5 µM) with Staphylococcus aureus [2]; 64 µg/mL (≈ 220 µM) with Staphylococcus aureus [3]; 32 µg/mL (≈ 110 µM) in the assay on Staphylococcus aureus [4]; 64 µg/mL (≈ 220 µM) with Staphylococcus aureus [5]; 32 µg/mL (≈ 110 µM) against Staphylococcus aureus [6].

Source of the values: ChEMBL document CHEMBL1687851, “Dolabellanes with antibacterial activity from the brown alga Dilophus spiralis” (2011).
